Results taken from ChEMBL document CHEMBL3352730, “Synthesis and effects on cell viability of flavonols and 3-methyl ether derivatives on human leukemia cells” (Eur J Med Chem, 2014).
Activity calls are given as the source filed them. The calls are words filed in the database; no cut-off is given here.

What was measured:
U-937 [1] = assay: Induction of cell cycle arrest in human U937 cells assessed as accumulation at G2/M phase at 3 uM after 24 hrs by propidium iodide staining based flow cytometry (reference value: 22.8 +/- 1.6%); assay type: functional
U-937 [2] = assay: Induction of cell cycle arrest in human U937 cells assessed as accumulation at subG1 phase at 10 uM after 24 hrs by propidium iodide staining based flow cytometry (reference value: 3.9 +/- 0.8%); assay type: functional
MOLT-3 [3] = assay: Induction of apoptosis in human MOLT3 cells assessed as pro-caspase-7 cleavage by Western blotting method; assay type: functional, cell-based
In short: (§1)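 Cells were exposed to a range of compound concentrations and harvested at 24 h. Lysates were immunoblotted for caspase proforms and cleaved forms, and for Bcl-2 family proteins.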

HL-60 [4] = assay: Induction of cell cycle arrest in human HL60 cells assessed as accumulation at G2/M phase at 1 uM after 48 hrs by propidium iodide staining based flow cytometry (reference value: 17.9 +/- 0.7%); assay type: functional
HL-60 [5] = assay: Induction of cell cycle arrest in human HL60 cells assessed as accumulation at S phase at 10 uM after 12 hrs by propidium iodide staining based flow cytometry (reference value: 14.7 +/- 0.3%); assay type: functional
HL-60 [6] = assay: Increase in TRAIL expression in human HL60 cells at 10 30 uM after 24 hrs by immunoblotting method; assay type: functional, cell-based
In short: (§2)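 HL-60 and U937 cells were treated with increasing concentrations for 24 h. Lysates were immunoblotted for TRAIL, DR4 and DR5.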

HL-60 [7] = assay: Induction of cell cycle arrest in human HL60 cells assessed as accumulation at G2/M phase at 1 uM after 24 hrs by propidium iodide staining based flow cytometry (reference value: 22.5 +/- 0.9%); assay type: functional
HL-60 [8] = assay: Induction of apoptosis in human HL60 cells assessed as increase in caspase 8 activity using IETD-pNA substrate at 10 uM after 24 hrs; assay type: functional
In short: (§3)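 Cells were given 10 µM for 24 h. Lysates were assayed for cleavage of DEVD-pNA (caspase-3/7), IETD-pNA (caspase-8) and LEHD-pNA (caspase-9). Results are expressed as fold over control, from three independent experiments in triplicate.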

U-937 [9] = assay: Induction of cell cycle arrest in human U937 cells assessed as accumulation at G1 phase at 10 uM after 12 hrs by propidium iodide staining based flow cytometry (reference value: 45.8 +/- 0.8%); assay type: functional
HL-60 [10] = assay: Increase in DR5 expression in human HL60 cells at 10 30 uM after 24 hrs by immunoblotting method; assay type: functional, cell-based; in short: as §2
U-937 [11] = assay: Induction of cell cycle arrest in human U937 cells assessed as accumulation at S phase at 1 uM after 24 hrs by propidium iodide staining based flow cytometry (reference value: 18.6 +/- 0.3%); assay type: functional
HL-60 [12] = assay: Induction of cell cycle arrest in human HL60 cells assessed as accumulation at subG1 phase at 10 uM after 24 hrs by propidium iodide staining based flow cytometry (reference value: 3.4 +/- 0.3%); assay type: functional
U-937 [13] = assay: Induction of cell cycle arrest in human U937 cells assessed as accumulation at S phase at 10 uM after 48 hrs by propidium iodide staining based flow cytometry (reference value: 18.9 +/- 0.2%); assay type: functional
U-937 [14] = assay: Induction of apoptosis in human U937 cells assessed as increase in caspase 8 activity using IETD-pNA substrate at 10 uM after 24 hrs; assay type: functional, cell-based; in short: as §3
U-937 [15] = assay: Induction of cell cycle arrest in human U937 cells assessed as accumulation at G2/M phase at 3 uM after 12 hrs by propidium iodide staining based flow cytometry (reference value: 24.2 +/- 1.2%); assay type: functional
MOLT-3 [16] = assay: Induction of apoptosis in human MOLT3 cells assessed as pro-caspase-8 cleavage by Western blotting method; assay type: functional, cell-based; in short: as §1
U-937 [17] = assay: Increase in DR5 expression in human U937 cells at 10 30 uM after 24 hrs by immunoblotting method; assay type: functional, cell-based; in short: as §2
HL-60 [18] = assay: Induction of apoptosis in human HL60 cells assessed as pro-caspase-8 cleavage by Western blotting method; assay type: functional, cell-based; in short: as §1
U-937 [19] = assay: Induction of cell cycle arrest in human U937 cells assessed as accumulation at S phase at 3 uM after 12 hrs by propidium iodide staining based flow cytometry (reference value: 20.5 +/- 0.8%); assay type: functional
HL-60 [20] = assay: Induction of cell cycle arrest in human HL60 cells assessed as accumulation at G2/M phase at 10 uM after 12 hrs by propidium iodide staining based flow cytometry (reference value: 18.5 +/- 0.5%); assay type: functional
MOLT-3 [21] = assay: Induction of apoptosis in human MOLT3 cells assessed as pro-caspase-6 cleavage by Western blotting method; assay type: functional, cell-based; in short: as §1
HL-60 [22] = assay: Induction of cell cycle arrest in human HL60 cells assessed as accumulation at subG1 phase at 3 uM after 24 hrs by propidium iodide staining based flow cytometry (reference value: 3.4 +/- 0.3%); assay type: functional
MOLT-3 [23] = assay: Induction Bax cleavage in human MOLT3 cells at 3 uM by Western blotting method; assay type: functional, cell-based; in short: as §1
U-937 [24] = assay: Cytotoxicity against human U937 cells at 30 uM incubated for 24 hrs followed of 0.5 ug/mL TRAIL exposure for 24 hrs by MTT assay; assay type: functional, cell-based
In short: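 U937 cells, MTT viability read-out. One arm received TRAIL at 0.5 µg/mL together with compound at 30 µM for 48 h. The other arm had compound for 24 h, then TRAIL for 24 h. Three independent experiments, each in triplicate.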

MOLT-3 [25] = assay: Induction of apoptosis in human MOLT3 cells assessed as increase in caspase 9 activity using LEHD-pNA substrate at 10 uM after 24 hrs; assay type: functional, cell-based; in short: as §3
HL-60 [26] = assay: Induction of cell cycle arrest in human HL60 cells assessed as accumulation at S phase at 10 uM after 24 hrs by propidium iodide staining based flow cytometry (reference value: 17.9 +/- 0.6%); assay type: functional
HL-60 [27] = assay: Induction of cell cycle arrest in human HL60 cells assessed as accumulation at S phase at 3 uM after 12 hrs by propidium iodide staining based flow cytometry (reference value: 14.7 +/- 0.3%); assay type: functional
U-937 [28] = assay: Induction of cell cycle arrest in human U937 cells assessed as accumulation at subG1 phase at 3 uM after 12 hrs by propidium iodide staining based flow cytometry (reference value: 4.6 +/- 0.9%); assay type: functional
HL-60 [29] = assay: Induction of cell cycle arrest in human HL60 cells assessed as accumulation at S phase at 1 uM after 12 hrs by propidium iodide staining based flow cytometry (reference value: 14.7 +/- 0.3%); assay type: functional
U-937 [30] = assay: Induction of apoptosis in human U937 cells assessed as pro-caspase-4 processing by Western blotting method; assay type: functional, cell-based; in short: as §1
U-937 [31] = assay: Induction of cell cycle arrest in human U937 cells assessed as accumulation at subG1 phase at 1 uM after 12 hrs by propidium iodide staining based flow cytometry (reference value: 4.6 +/- 0.9%); assay type: functional
HL-60 [32] = assay: Induction of cell cycle arrest in human HL60 cells assessed as accumulation at G1 phase at 10 uM after 24 hrs by propidium iodide staining based flow cytometry (reference value: 53 +/- 1.1%); assay type: functional
HL-60 [33] = assay: Induction of cell cycle arrest in human HL60 cells assessed as accumulation at G2/M phase at 1 uM after 12 hrs by propidium iodide staining based flow cytometry (reference value: 18.5 +/- 0.5%); assay type: functional

In the case of `O=c1c(O)c(-c2ccc(Br)cc2)oc2ccccc12`, the Activity (U-937 [1]) is reported as 21.7%, the Activity (U-937 [2]) is reported as 13.8% and the Activity (MOLT-3 [3]) is reported as “Active”. The Activity (HL-60 [4]) was 20.8%, the Activity (HL-60 [5]) was 15.9% and the Activity (HL-60 [6]) was “Active”. For the same compound, the Activity (HL-60 [7]) was 22.5%, the “fold change (FC)” value (HL-60 [8]) was 1.7 and the Activity (U-937 [9]) was 47.6%. The Activity (HL-60 [10]) was “Active”, the Activity (U-937 [11]) was 18.9% and the Activity (HL-60 [12]) was 20.4%. The Activity (U-937 [13]) was 11.9%, the Activity (U-937 [14]) was “Active” and the Activity (U-937 [15]) was 23.9%. The Activity (MOLT-3 [16]) was “Active”, the Activity (U-937 [17]) was “Active” and the Activity (HL-60 [18]) was “Active”. The Activity (U-937 [19]) was 22.4%, the Activity (HL-60 [20]) was 13.4% and the Activity (MOLT-3 [21]) was “Active”. The Activity (HL-60 [22]) was 5.9%, the Activity (MOLT-3 [23]) was “Active” and the Activity (U-937 [24]) was “Active”. The Activity (MOLT-3 [25]) was “Active”, the Activity (HL-60 [26]) was 24.1% and the Activity (HL-60 [27]) was 14.8%. For the same compound, the Activity (U-937 [28]) was 3.1%, the Activity (HL-60 [29]) was 15.6% and the Activity (U-937 [30]) was “Active”. It also gave an Activity (U-937 [31]) of 3.3%, an Activity (HL-60 [32]) of 37.3% and an Activity (HL-60 [33]) of 19.4%.
